# Screening results (PubChem)
# ARFGAP1 inhibitor – inhibits rat ARF GTPase activating protein 1 | Q62848 | Arfgap1-stimulated ARF1 GTP hydrolysis, GDP FP detection | inhibition, % at 16.5 µM | 360,000 tested, 0.26% active;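 active = inhibition above a per-plate limit, mean inhibition of low control wells plus 3 SD, cut at about 25% in these data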;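 also: 0% = DMSO wells with enzyme and 100% = wells lacking Arfgap1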
# Target sequence (Q62848 1-136 limits assumed): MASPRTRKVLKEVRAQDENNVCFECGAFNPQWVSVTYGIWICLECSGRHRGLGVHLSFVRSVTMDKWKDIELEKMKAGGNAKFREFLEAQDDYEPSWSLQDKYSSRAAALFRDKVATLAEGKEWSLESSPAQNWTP
#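 Assay system: Rat Arfgap1 GAP domain (His6, aa 1-136), purified enzyme | Buffer or medium: HEPES 25 mM pH 7.5, NaCl 150 mM, MgCl2, DTT | Schedule: GTP hydrolysis reaction 2 h at 25 °C | Signal: FP of antibody-bound GDP Alexa 633 tracer, ex 620/em 688 nm | Measure: Percent inhibition of Arfgap1-stimulated GTP hydrolysis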
# SMARCA2 act – SMARCA2 function activation, primary screen. MG213 cells, MMTV-luciferase reporter, dexamethasone, overnight. activation, % at 9.1 µM. 370,000 tested, 1% active. AID 652017; in the data active = activation above about 7.8%;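 also: 0% = vehicle wells and 100% = reference activator wells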
# ASAP1 GAP inh – ASAP1 ArfGAP inhibition | inhibition, % at 16.5 µM | AID 624377 | Q9ULH1 | ASAP1-stimulated ARF1 GTP hydrolysis, GDP FP detection | 360,000 tested, 0.19% active; in the data active = inhibition above about 25%;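 also: 0% = vehicle with enzyme and substrate and 100% = no enzyme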
# Target sequence (Q9ULH1 325-724 limits assumed): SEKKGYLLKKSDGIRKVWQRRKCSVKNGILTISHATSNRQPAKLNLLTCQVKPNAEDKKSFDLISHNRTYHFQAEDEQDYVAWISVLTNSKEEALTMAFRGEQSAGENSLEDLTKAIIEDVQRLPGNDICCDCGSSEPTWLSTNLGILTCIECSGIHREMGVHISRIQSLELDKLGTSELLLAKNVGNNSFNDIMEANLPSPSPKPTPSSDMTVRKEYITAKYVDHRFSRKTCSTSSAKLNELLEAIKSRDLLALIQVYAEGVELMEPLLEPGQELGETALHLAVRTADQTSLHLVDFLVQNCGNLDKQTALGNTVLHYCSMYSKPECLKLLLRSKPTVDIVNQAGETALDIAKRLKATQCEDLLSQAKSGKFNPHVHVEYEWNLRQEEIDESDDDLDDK
# esBAF inh – blocks esBAF chromatin remodeling in mouse ES cells. reporter increase, % at 12.5 µM. Bmi1-luciferase knock-in reporter, 24 h; 100% = twice the neutral-well signal. 350,000 tested, 2% active; in the data active = activation above about 40%; inconclusive = no clear call, values can overlap the other calls;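 also: 0% = median of the plate's neutral control wells and 100% = double that signal; a rise in the Bmi1 reporter signal indicates esBAF inhibition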
# SMARCA2 act conf – SMARCA2 activation, confirmation screen; shares compounds with SMARCA2 act; MG213 cells, MMTV-luciferase with dexamethasone, luminescence, overnight; MG213 cells expressing E1A, Rb sequestered; DMSO wells 0%, reference activator 100%; activation, % at 9.1 µM; 3,500 tested, 30% active;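 active = activation above its plate's cutoff, the mean activation of tested wells plus 3 SD, cut at about 7.9% in these data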
# GAL4-VP16 Luc – activates GAL4-VP16 luciferase, flagging SMARCA2 activator hits | shares compounds with SMARCA2 act | HEK293 GAL4-VP16 pG5luc reporter, luciferase luminescence; scaled: DMSO wells 0%, SAHA wells 100% | activation, % at 9.1 µM | 3,500 tested, 41% active | AID 686939;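 active = activation above the solvent-only control well mean plus 3 SD, averaged across control plates, cut at about 5.2% in these data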
# An asterisk follows results filed as active; ? = inconclusive; · = no result shown. Compounds with a hit are over-represented: about 2.6% of the library has one in this group of screens.
SMILES,ARFGAP1 inhibitor,SMARCA2 act,ASAP1 GAP inh,esBAF inh,SMARCA2 act conf,GAL4-VP16 Luc
COc1ccc(/C=C2\SC(N)=NC2=O)cc1Br,5,-1,14,18,·,·
OCc1cn(-c2ccccc2)nc1-c1cc2ccccc2o1,14,12*,11,?,4,8.6*
CC1=[N+]([O-])C(C)(C)C(c2ccc(Br)cc2)=[N+]1[O-],-3,12*,-14,·,1,0
C(=C\n1nnc2ccccc21)/c1ccccn1,6,8.7*,-1,-13,8,10*
Clc1cccc(-c2nc(NCCCN3CCOCC3)c3ccccc3n2)c1,-6,-3,12,-7,·,·
Brc1ccc(/C=N/Nc2nc3ccccc3o2)cc1,12,9.2*,9,?,3,14*
Cc1nnc(N2C(=O)c3cccc4c([N+](=O)[O-])ccc(c34)C2=O)s1,2,22*,-10,-1,-16,15*
O=C(C(c1ccccc1)N1CCOCC1)N1CCOCC1 (stereo not drawn),14,3,14,·,·,·
CCCCc1ccc(NC(=O)COCC)cc1,0,8.1*,3,33,3,5
Cc1cccc(OCc2cc(-c3ccccc3)no2)c1C,3,8.9*,-5,·,8,6.5*
CCN(C[C@H]1[C@H](c2ccc(C3=CCCC3)cc2)[C@@H](CO)N1C(C)=O)C(C)=O,·,·,·,7,·,·
CC(=O)c1cccc(-c2ccnc3c2CC(C(=O)NCc2ccc(N4CCN(C)CC4)cc2)O3)c1 (stereo not drawn),1,8.7*,3,·,3,5
COc1cccc(C(=O)OCC(=O)NCc2ccc3c(c2)OCO3)c1OC,-3,-2,-2,-4,·,·
Cc1c(NC(=O)C2CCCO2)cccc1[N+](=O)[O-] (stereo not drawn),3,9.5*,4,·,2,0
CCCC#Cc1cnc2c(c1)C(=O)N([C@H](C)CO)C[C@@H](C)[C@H](CN(C)C(=O)NC1CCCC1)O2,·,·,·,4,·,·
CCOC(=O)C1=C(C)c2ccccc2N(C(=O)OC)C1(C)C(=O)OCC (stereo not drawn),-15,8.1*,12,14,1,-1
O=C(c1[nH]ncc1-c1cccc(Br)c1)C1CO1 (stereo not drawn),-7,11*,-5,·,12*,0
COc1cc(C)ccc1OCCOc1cc(C)ccc1Cl,12,0,-4,22,·,·
C[C@H]1CN([C@@H](C)CO)S(=O)(=O)c2ccc(-c3cccc(F)c3)cc2O[C@H]1CN(C)S(C)(=O)=O,·,·,·,1,·,·
O=C(C[C@H]1C[C@H]2c3cc(NS(=O)(=O)c4ccc(F)cc4)ccc3O[C@H]2[C@@H](CO)O1)NCc1ccccn1,·,·,·,0,·,·
O=C(C[C@H]1CC[C@@H]2[C@H](COC[C@H](O)CN2C(=O)Cc2ccccc2)O1)NC1Cc2ccccc2C1,·,·,·,-3,·,·
CN(C)CCN(C(=O)/C=C/c1cccs1)c1nc2c(F)cc(F)cc2s1,-11,23*,3,·,23*,0
C/C(=N\NC(=O)c1nn(C)cc1Br)c1ccncc1,0,1,12,·,·,·
CC(C)NC(=O)Nc1ccc2c(c1)C(=O)N([C@@H](C)CO)C[C@H](C)[C@@H](CN(C)S(=O)(=O)c1cn(C)cn1)OCCCC[C@H](C)O2,·,·,·,-5,·,·
C[C@H](CO)N1C[C@H](C)[C@H](CN(C)C(=O)C2CCCCC2)Oc2cc(-c3ccccc3)ccc2S1(=O)=O,·,·,·,3,·,·
SMILES,ARFGAP1 inhibitor,SMARCA2 act,ASAP1 GAP inh,esBAF inh,SMARCA2 act conf,GAL4-VP16 Luc
COC(=O)c1ccc2nc(NC(=O)C3CC3)sc2c1,13,12*,-3,-22,8.7*,5.3*
COc1ccc(-c2nc(-c3ccc(C(=O)O)cc3)no2)cc1,10,8.4*,8,5,8.4*,15*
O=C(NC(=S)Nc1ccc(Br)cn1)c1cccnc1,6,8.3*,4,·,9.8*,0
CN(C)C(=O)CSc1cccc2cccnc12,7,12*,5,-5,-12,2
Cc1ccc(/C(N)=N/OC(=O)c2ccc3c(c2)OCO3)cc1,-7,2,3,·,·,·
CC(=Nc1ccc(C)cc1)c1sc2ccccc2c1O,-6,5,9,·,·,·
COC(=O)/C(=C1/Oc2cc(C)oc(=O)c2S1)C(F)(F)F,7,9.1*,-3,-35,-16,3
Cc1cccc(-c2noc(CCc3ccccc3)n2)c1,19,11*,5,63*,4,6.7*
COc1ccc(-n2c(C)c(C)c3c(NCCO)ncnc32)cc1,·,·,·,19,·,·
CCOC(=O)N/N=C/c1ccccc1OCc1ccc(Cl)cc1,-3,-1,0,·,·,·
O=C1C(C=NCCCN2CCCC2=O)=C(O)c2ccccc21,1,8.5*,0,27,7,5.7*
O=C(NC1CC1)c1scc2c1OCCO2,3,8.2*,-4,-13,4,-1
O=C(CCN1C(=O)/C(=C\c2ccccc2)SC1=S)NNC(=O)c1ccncc1,3,9.7*,0,·,-5,0
N#Cc1cccc(NCC(=O)Nc2ccc3c(c2)OCCO3)c1,1,9.8*,-12,·,8,3
CC(C)(C)c1ccc(C(=O)NCc2cccnc2)cc1,-2,0,-2,·,·,·
COc1ccc(S(=O)(=O)N(C)C[C@H]2Oc3ccc(NC(=O)Nc4c(C)noc4C)cc3CC(=O)N([C@H](C)CO)C[C@@H]2C)cc1,·,·,·,1,·,·
C[C@@H]1CN([C@@H](C)CO)C(=O)c2cc(NC(=O)c3ccccc3)ccc2O[C@@H](C)CCCCO[C@H]1CN(C)S(=O)(=O)c1ccc(Cl)cc1,·,·,·,-9,·,·
COc1cccc(NC(=O)N[C@H]2C=C[C@@H](CC(=O)N3CCN(C)CC3)O[C@@H]2CO)c1,·,·,·,3,·,·
CN[C@H]1C[C@H]2c3cc(-c4ccccc4C)ccc3CCN2C[C@H]1[C@H](C)O,·,9.6*,·,·,-5,-1
COc1cccc(C(=O)Nc2ccc(NC(=O)c3ccco3)nc2)c1,7,9.7*,13,59*,12*,12*
CC(C)CCNC(=O)C(=O)Nc1ccccc1,7,9.1*,1,?,6,7.2*
COC(=O)N(C)C[C@H]1OCc2cnnn2CCCC(=O)N([C@@H](C)CO)C[C@@H]1C,-1,8.6*,0,-1,-3,0
CC(=O)Nc1ccc(NC(=O)Nc2cccc(Cl)c2)cc1,-3,0,9,40,·,·
COc1ccc2nc(NC(=O)Nc3ccccc3OC)sc2c1,8,12*,7,·,6,10*
